Screening data from PubChem BioAssay.
HCT116 PTEN-null – growth suppression of PTEN-null HCT116, primary screen, cell-based, CellTiter-Glo; HCT116 PTEN-null viability, 60 h; active compounds read low; viability, % at 10 µM; actives 1.2% (n = 140,000);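 active = viability at or below a set limit, 4 SD under the median of all tested compounds, cut at about 3.7% in these data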;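 also: PTEN knockout HCT116 line with beta catenin targeted HCT116 as companion control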
PMI activator – activators of human PMI, primary screen, biochemical, fluorescence intensity, near-Km mannose 6-phosphate; Mannose-6-phosphate isomerase (Homo sapiens), P34949; purified human PMI, coupled resazurin fluorescence, 20 min; active compounds read high; 1 = vehicle control, 0 substrate-free wells; activation factor at 20 µM; actives 0.005% (n = 190,000);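 active = activation factor of 2 or more at 20 µM, relative to plate controls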
Target sequence (P34949 whole entry, looked up): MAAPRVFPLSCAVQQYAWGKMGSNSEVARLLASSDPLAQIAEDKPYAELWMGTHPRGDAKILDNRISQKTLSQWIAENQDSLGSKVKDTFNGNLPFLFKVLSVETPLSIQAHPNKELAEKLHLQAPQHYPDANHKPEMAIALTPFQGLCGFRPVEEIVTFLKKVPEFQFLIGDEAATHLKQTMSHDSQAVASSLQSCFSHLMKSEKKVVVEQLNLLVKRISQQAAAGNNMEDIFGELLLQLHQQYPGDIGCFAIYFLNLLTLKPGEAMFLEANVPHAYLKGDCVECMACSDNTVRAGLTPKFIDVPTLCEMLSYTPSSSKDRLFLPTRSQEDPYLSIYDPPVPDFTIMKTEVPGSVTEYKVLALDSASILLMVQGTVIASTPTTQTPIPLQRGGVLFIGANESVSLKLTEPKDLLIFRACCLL
HCT116 bCat-KO – primary screen for growth suppressors in beta-catenin knockout HCT116 cells (colon tumor, human). actives 1.5% (n = 140,000). AID 818, 2007. HCT116 beta-catenin knockout viability, CellTiter-Glo, 60 h; active compounds read low. viability, % at 10 µM;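 active = viability at or under a set limit, the compound median less 4 SD, cut at about 6% in these data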
PMI act satM6P – human PMI activators, high substrate, primary screen, biochemical, fluorescence intensity, near-saturating mannose 6-phosphate | Mannose-6-phosphate isomerase (Homo sapiens), P34949 | coupled PMI enzyme assay, resazurin fluorescence, 20 min; active compounds read high; 1 = untreated enzyme, 0 = substrate-free blank | activation factor at 20 µM | actives 0.34% (n = 190,000);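 active = activation factor of 2 or more at 20 µM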
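Test system – human PMI in coupled enzyme assay · Timing – 20 min incubation at room temperature · Detection – Diaphorase-driven resazurin-to-resorufin fluorescence, excitation 544, emission 590 nm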
L major viab – Leishmania major promastigote growth inhibition, primary screen; Leishmania major promastigotes, resazurin fluorescence viability; actives 9% (n = 200,000); inhibition, % at 10 µM; AID 1063, 2008; in the data active = inhibition above about 50%;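 also: promastigotes grown with compound for 44 hours at 28 °C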
A number is an active result; – = inactive; · = not tested or not shown. Sampled rows, rich in hits. Any-hit rate of the full collection: about 9.6%.

SMILES	HCT116 PTEN-null	PMI activator	HCT116 bCat-KO	PMI act satM6P	L major viab
CC1CN(CC(O)COC(c2ccccc2)c2ccccc2)CC(C)O1 (stereo not drawn)	–	–	–	–	86
COc1ccccc1CN1C[C@@H]2C[C@@H](c3ccc4nsnc4c3)N3CCC[C@@]23C1=O	·	–	·	–	67.4
Cn1c(=O)[nH]c(=O)c2c1nc(Br)n2C/C=N/Nc1ccccc1	·	2	·	3	65.2
Cc1cc(OCCNCCO)cc(C)c1Cl	–	–	–	–	66
COc1cccc2c1C(=O)c1c(O)c3c(c(O)c1C2=O)C[C@@](O)(C(=O)CO)C[C@@H]3O[C@H]1C[C@H](N)[C@H](O)[C@H](C)O1	–	–	4.1	–	100.2
Cc1ccc(C)c(N=Nc2ccc(O)c3ncccc23)c1	·	–	·	–	100
Cc1cc(N2CCN(c3ccc([N+](=O)[O-])c4cccnc34)CC2)c2ccccc2n1	–	–	3.5	–	–
Cn1cccc1C(=O)C(=O)Nc1ccc(F)c(F)c1	·	–	·	–	–
N#Cc1cccc(NC(=O)Cn2c3[n+](c4ccc(C(F)(F)F)cc42)CCCCC3)c1	–	–	–	–	–
CCn1c(SCC(=O)Nc2ccc3c(c2)OCCO3)nnc1-c1ccco1	–	–	–	–	–
CC(=O)c1ccccc1OCCOCCOc1ccccc1C(C)=O	–	–	–	–	–
O=C(CC1Sc2ncnn2C1=O)Nc1ccccc1 (stereo not drawn)	–	–	–	–	100
CCCOc1cccc(C(=O)NC(=S)Nc2cccc(NC(=O)c3ccccc3Cl)c2)c1	–	–	–	–	97
CC(C)CNS(=O)(=O)c1ccc(S(=O)(=O)NC2CCOC(C)(C)C2)cc1 (stereo not drawn)	·	·	·	·	–
Cn1c(CN2CCCCC2)nc2cc(NC(=O)c3ccccc3)ccc21	–	–	–	–	–
O=C1/C(=C/c2cccnc2)CC/C1=C\c1cccnc1	·	–	·	–	81.5
Cc1cccc(C)c1NC(=O)COC(=O)c1c2c(nc3ccccc13)/C(=C\c1ccc3c(c1)OCO3)CCC2	–	–	–	–	83.0
COc1ccc(C(=O)NC2CCCCCC2)cc1S(=O)(=O)N1CCCc2ccccc21	–	–	–	–	94
O=C(c1ccc(Cl)cc1)c1c[nH]c(C(=O)C(Cl)(Cl)Cl)c1	2.5	–	1.8	–	86
COc1ccc(S(=O)(=O)N2CCN(S(=O)(=O)c3ccc4c(c3)OCCO4)CC2)cc1C	–	–	–	–	61
CC(=O)Nc1ccc(OCC(O)Cn2c3ccccc3c3ccccc32)cc1 (stereo not drawn)	–	–	–	–	85
COc1cc2nc(NCCCN3CCN(C)CC3)n3nc(-c4ccccc4)nc3c2cc1OC	1.9	–	2.2	–	101
COc1ccc(S(=O)(=O)c2c(N)n(Cc3ccco3)c3nc4ccccc4nc23)cc1	–	–	–	–	72
COc1ccc(Cc2n[nH]c(=S)n(N)c2=O)cc1	·	–	·	–	–
CCOc1ccc(CN2CCN(CCCn3cccn3)CC2CCO)cc1 (stereo not drawn)	·	–	·	–	92
SMILES	HCT116 PTEN-null	PMI activator	HCT116 bCat-KO	PMI act satM6P	L major viab
CC(C)CN1C(=O)C(=O)N(CC(=O)N2CCC(Cc3ccccc3)CC2)C1=O	·	–	·	–	–
CCC1CCCCN1S(=O)(=O)c1ccc(S(=O)(=O)N(Cc2ccccn2)CC2CCCO2)cc1 (stereo not drawn)	–	–	–	–	–
O=C(NN=C1CCCC1)c1ccccc1OCCOc1ccccc1	·	–	·	–	–
COC(=O)C1=C(O)CSC1=Nc1ccc(C)cc1	–	–	–	–	58
O=c1c2c(n3cnnc3n1-c1ccccc1)-c1ccccc1CC21CCCC1	–	–	–	–	65.8
COc1ccc(C2=NN3C(=O)c4c(ccc(OC)c4OC)C3C2)cc1 (stereo not drawn)	–	–	–	–	60
Cc1ccc(C(=O)NNc2cc(N3CCCC3)nc(N3CCCC3)n2)cc1	–	–	–	–	100
CSc1ccc(/C=C/C(=O)c2ccc(O)cc2)cc1	–	–	–	–	–
COc1ccc(NC(=O)N2c3ccc(OC)cc3C(C)=CC2(C)C)cc1	–	–	–	–	–
CN1CC(=O)N2[C@H](c3ccc4c(c3)OCO4)c3[nH]c4ccccc4c3C[C@@H]2C1=O	·	–	·	–	·
Cc1cccc(NC(=O)NNC(=O)c2sccc2-n2cccc2)c1	·	–	·	–	–
N#Cc1cccc(NC(=O)C2SC(=Nc3ccccc3)C(C(=O)N3CCOCC3)=C2N)c1 (stereo not drawn)	–	–	–	–	54
COc1ccccc1N1CCN(c2ccc(-c3ccccc3)nn2)CC1	–	–	–	–	64
CCCCCNC(=O)C1CCC(Cn2c(=S)[nH]c3ccccc3c2=O)CC1 (stereo not drawn)	·	–	·	–	–
O=S(=O)(c1cccc(C(F)(F)F)c1)N1CCN(C(=S)NC2CC2)CC1	–	–	–	–	54.6
Cc1ccc(C2C3=C(CC(C)(C)CC3=O)N(CCN3CCOCC3)C3=C2C(=O)CC(C)(C)C3)cc1	–	–	–	–	–
O=C(c1ccccc1)c1c[nH]c(C(=O)C(Cl)(Cl)Cl)c1	·	–	·	–	87
O=C(N/N=C\c1ccc(CNS(=O)(=O)c2ccccc2)o1)C(=O)Nc1ccc(F)cc1	–	–	–	–	–
Cc1ccc(-n2nnnc2SCc2ccccn2)cc1C	–	–	–	–	–
CCCC(=O)NC(c1ccc(OC)cc1)c1ccc2cccnc2c1O (stereo not drawn)	·	–	·	–	100.4
COc1ccccc1NC(=O)c1ccc(NC(=O)COC(=O)C2(C)CC2(Cl)Cl)cc1 (stereo not drawn)	–	–	–	–	–
O=C(Nc1ccc2nc(-c3cccs3)c(-c3cccs3)nc2c1)NC1CC1	–	–	–	–	63.8
COc1cccc(N2CCN(c3cnc4ccccc4n3)CC2)c1	·	–	·	–	69.7
O=S(=O)(Cc1ccccc1)N1CCc2ccccc21	–	–	–	–	100
CCCc1nnc(NC(=O)CCC(=O)NC2CCCc3ccccc32)s1 (stereo not drawn)	–	–	–	–	–
SMILES	HCT116 PTEN-null	PMI activator	HCT116 bCat-KO	PMI act satM6P	L major viab
COc1ccc(Nc2nc(-c3ccccc3)c(C(=O)Nc3cccnc3)s2)cc1	·	–	·	–	–
COc1ccc(Oc2ccc(/C=C/C(=O)c3ccc(O)cc3)cc2[N+](=O)[O-])cc1	1.3	–	1.4	–	100
COc1ccc(CCNCC2C(Oc3ccc(Cl)cc3)C(=O)N2c2ccccc2C)cc1OC (stereo not drawn)	·	–	·	–	–
O=C(Cc1ccccc1)NNc1ccc2ccccc2c1	·	–	·	–	96
O=c1c(CN2CCN(Cc3ccccc3)CC2)coc2ccc(Cl)cc12	–	–	–	–	76
CCOC(=O)C1CCCN(S(=O)(=O)c2cc(OCC(N)=O)c(C)cc2Cl)C1 (stereo not drawn)	–	–	–	–	–
